ChEMBL document CHEMBL1157589, “Antifungal 3,5-disubstituted furanones: From 5-acyloxymethyl to 5-alkylidene derivatives” (Bioorg Med Chem, 2010)
Values after ≈ are worked out from the molar mass of the structure shown. Active and inactive are the calls of the source. The rule behind the calls is not given here.

Columns and labels:
[1] = test system: Candida albicans; assay: Antifungal activity against Candida albicans ATCC 44859 after 24 hrs by microdilution method; assay type: functional; settings: ATCC 44859, 24 h
Outline: (§1)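 Yeasts held on Sabouraud dextrose agar. MIC by NCCLS M27-A broth microdilution in RPMI 1640 with L-glutamine, buffered with 0.165 M MOPS to pH 7.0. Compounds in DMSO (≤2% final), twofold dilutions 500–0.48. Final inoculum 5 × 10³ ± 0.2 cfu mL⁻¹. Incubated at 35 °C; absorbance at 540 nm read at 24 and 48 h. MIC is 80% growth inhibition versus control; run twice in duplicate.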

[2] = test system: Trichosporon beigelii; assay: Antifungal activity against Trichosporon beigelii 1188 after 24 hrs by microdilution method; assay type: functional; settings: Trichosporon beigelii, 1188, 24 h; outline: as §1
[3] = test system: Candida parapsilosis; assay: Antifungal activity against Candida parapsilosis ATCC 22019 after 24 hrs by microdilution method; assay type: functional; settings: Lodderomyces parapsilosis, ATCC 22019, 24 h; outline: as §1
[4] = test system: Trichosporon beigelii; assay: Antifungal activity against Trichosporon beigelii 1188 after 48 hrs by microdilution method; assay type: functional; settings: Trichosporon beigelii, 1188, 48 h; outline: as §1
[5] = test system: CCRF-CEM; assay: Cytostatic activity against human CCRF-CEM cells after 72 hrs by XTT assay; assay type: functional, cell-based; settings: Homo sapiens, CCRF-CEM, 72 h; read-out: IC50
Outline: (§2)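 Leukemia cells (L1210 ATCC CCL 219, CCRF-CEM ATCC CCL 119, HL-60 ATCC CCL 240) grown in 24-well plates in RPMI 1640 with fetal calf serum. Growth assessed 72 h after drug addition. Viability measured by XTT spectrophotometric assay; potency given as IC50.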

[6] = test system: Pichia kudriavzevii; assay: Antifungal activity against Candida krusei ATCC 6258 after 48 hrs by microdilution method; assay type: functional; settings: ATCC 6258, 48 h; outline: as §1
[7] = test system: Aspergillus fumigatus; assay: Antifungal activity against Aspergillus fumigatus 231 after 48 hrs by microdilution method; assay type: functional; settings: Aspergillus fumigatus, 231, 48 h
Outline: (§3)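 Filamentous strains held on Sabouraud dextrose agar. NCCLS M27-A broth microdilution in RPMI 1640 with L-glutamine and 0.165 M MOPS, pH 7.0. DMSO diluent ≤2% final; twofold dilutions 500–0.48. Inoculum 5 × 10³ ± 0.2 cfu mL⁻¹ final.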

[8] = test system: Aspergillus fumigatus; assay: Antifungal activity against Aspergillus fumigatus 231 after 24 hrs by microdilution method; assay type: functional; settings: Aspergillus fumigatus, 231, 24 h; outline: as §3
[9] = test system: Pichia kudriavzevii; assay: Antifungal activity against Candida krusei ATCC 6258 after 24 hrs by microdilution method; assay type: functional; settings: ATCC 6258, 24 h; outline: as §1
[10] = test system: Lichtheimia corymbifera; assay: Antifungal activity against Absidia corymbifera 272 after 24 hrs by microdilution method; assay type: functional; settings: Lichtheimia corymbifera, 272, 24 h; outline: as §3
[11] = test system: Trichophyton mentagrophytes; assay: Antifungal activity against Trichophyton mentagrophytes 445 after 72 hrs by microdilution method; assay type: functional; settings: Trichophyton mentagrophytes, 445, 72 h
Outline: (§4)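 Dermatophyte held on Sabouraud dextrose agar. M27-A microdilution in MOPS-buffered (0.165 M, pH 7.0) RPMI 1640 with L-glutamine. DMSO ≤2% final; twofold dilutions 500–0.48. Inoculum 5 × 10³ ± 0.2 cfu mL⁻¹ final. Incubated at 35 °C; MIC read visually at 72 and 120 h as 80% inhibition of control growth; determined twice in duplicate.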

[12] = test system: Candida tropicalis; assay: Antifungal activity against Candida tropicalis 156 after 48 hrs by microdilution method; assay type: functional; settings: Candida tropicalis, 156, 48 h; outline: as §1
[13] = test system: Trichophyton mentagrophytes; assay: Antifungal activity against Trichophyton mentagrophytes 445 after 120 hrs by microdilution method; assay type: functional; settings: Trichophyton mentagrophytes, 445, 120 h; outline: as §4
[14] = test system: Candida tropicalis; assay: Antifungal activity against Candida tropicalis 156 after 24 hrs by microdilution method; assay type: functional; settings: Candida tropicalis, 156, 24 h; outline: as §1
[15] = test system: Candida parapsilosis; assay: Antifungal activity against Candida parapsilosis ATCC 22019 after 48 hrs by microdilution method; assay type: functional; settings: Lodderomyces parapsilosis, ATCC 22019, 48 h; outline: as §1
[16] = test system: Clavispora lusitaniae; assay: Antifungal activity against Candida lusitaniae 2446/I after 48 hrs by microdilution method; assay type: functional; outline: as §1
[17] = test system: HL-60; assay: Cytostatic activity against human HL60 cells after 72 hrs by XTT assay; assay type: functional, cell-based; settings: Homo sapiens, HL-60, 72 h; read-out: IC50; outline: as §2
[18] = test system: Clavispora lusitaniae; assay: Antifungal activity against Candida lusitaniae 2446/I after 24 hrs by microdilution method; assay type: functional; outline: as §1
[19] = test system: Pichia kudriavzevii; assay: Antifungal activity against Candida krusei E28 after 24 hrs by microdilution method; assay type: functional; settings: E28, 24 h; outline: as §1
[20] = test system: Lichtheimia corymbifera; assay: Antifungal activity against Absidia corymbifera 272 after 48 hrs by microdilution method; assay type: functional; settings: Lichtheimia corymbifera, 272, 48 h; outline: as §3
[21] = test system: HeLa S3; assay: Cytostatic activity against human HeLaS3 cells after 72 hrs by XTT assay; assay type: functional, cell-based
[22] = test system: Nakaseomyces glabratus; assay: Antifungal activity against Candida glabrata 20/I after 48 hrs by microdilution method; assay type: functional; outline: as §1
[23] = test system: Candida albicans; assay: Antifungal activity against Candida albicans ATCC 90028 after 24 hrs by microdilution method; assay type: functional; settings: ATCC 90028, 24 h; outline: as §1
[24] = test system: Candida albicans; assay: Antifungal activity against Candida albicans ATCC 90028 after 48 hrs by microdilution method; assay type: functional; settings: ATCC 90028, 48 h; outline: as §1
[25] = test system: Candida albicans; assay: Antifungal activity against Candida albicans ATCC 44859 after 48 hrs by microdilution method; assay type: functional; settings: ATCC 44859, 48 h; outline: as §1
[26] = test system: Nakaseomyces glabratus; assay: Antifungal activity against Candida glabrata 20/I after 24 hrs by microdilution method; assay type: functional; outline: as §1
[27] = test system: Pichia kudriavzevii; assay: Antifungal activity against Candida krusei E28 after 48 hrs by microdilution method; assay type: functional; settings: E28, 48 h; outline: as §1
[28] = test system: L1210; assay: Cytostatic activity against mouse L1210 cells after 72 hrs by XTT assay; assay type: functional, cell-based; settings: Mus musculus, L1210, 72 h; read-out: IC50; outline: as §2
[29] = test system: CCRF-CEM; assay: Induction of apoptosis in human CCRF-CEM cells assessed as loss of cellular plasma membrane integrity at 2.5 umol/L after 72 hrs by annexin-V FITC staining-based flow cytometry; assay type: functional, cell-based
Outline: (§5)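 CCRF-CEM cells grown with compound at 2.5 µmol/L alongside untreated controls. Apoptotic and necrotic populations detected by flow cytometry using an Annexin V-FITC apoptosis kit, following the manufacturer's protocol.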

[30] = test system: HeLa S3; assay: Cytostatic activity against human HeLaS3 cells after 48 hrs by XTT assay; settings: Homo sapiens, HeLa S3, 48 h; read-out: IC50
[31] = test system: CCRF-CEM; assay: Induction of apoptosis in human CCRF-CEM cells assessed as loss of cellular […] membrane integrity at 2.5 umol/L after 72 hrs by annexin-V FITC staining-based flow cytometry; assay type: functional, cell-based; outline: as §5
[32] = test system: CCRF-CEM; assay: Induction of apoptosis in human CCRF-CEM cells assessed as necrotic cells at 2.5 umol/L after 72 hrs by annexin-V FITC staining-based flow cytometry; assay type: functional; outline: as §5
[33] = test system: CCRF-CEM; assay: Cell cycle arrest in human CCRF-CEM cells assessed as increase in accumulation at S phase at 2.5 umol/L after 72 hrs by FACS analysis; assay type: functional, cell-based
Outline: (§6)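 CCRF-CEM cells cultured with compound at 2.5 µmol/L. At the 72 h growth endpoint, cells ethanol-fixed and stained with propidium iodide in RNase A-containing buffer. Cell-cycle distribution analysed by flow cytometry against untreated control cells.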

[34] = test system: CCRF-CEM; assay: Cell cycle arrest in human CCRF-CEM cells assessed as decrease in accumulation at G2/M phase at 2.5 umol/L after 72 hrs by FACS analysis; assay type: functional, cell-based; outline: as §6
[35] = test system: CCRF-CEM; assay: Cell cycle arrest in human CCRF-CEM cells assessed as increase in accumulation at G1 phase at 2.5 umol/L after 72 hrs by FACS analysis; assay type: functional, cell-based; outline: as §6
[36] = Chemical stability in tetrahydrofuran solution at 4.7 mg after 24 hrs in room temperature by HPLC analysis; assay type: physicochemical
[37] = Chemical stability in DMSO solution at 4.7 mg after 24 hrs in room temperature by HPLC analysis; assay type: physicochemical

| SMILES | MIC80 [1] [µM] | MIC80 [2] [µM] | MIC80 [3] [µM] | MIC80 [4] [µM] | MIC80 [6] [µM] | MIC80 [7] [µM] | MIC80 [8] [µM] | MIC80 [9] [µM] | MIC80 [10] [µM] | MIC80 [11] [µM] | MIC80 [12] [µM] | MIC80 [13] [µM] | MIC80 [14] [µM] | MIC80 [15] [µM] | MIC80 [16] [µM] | MIC80 [18] [µM] | MIC80 [19] [µM] | MIC80 [20] [µM] | MIC80 [22] [µM] | MIC80 [23] [µM] | further results |
| --- | --- | --- | --- | --- | --- | --- | --- | --- | --- | --- | --- | --- | --- | --- | --- | --- | --- | --- | --- | --- | --- |
| COCC1C=C(c2ccc(Br)cc2)C(=O)O1 (configuration not stated) | 15.6 (≈ 4.42 µg/mL) | 62.5 (≈ 17.7 µg/mL) | 125 (≈ 35.4 µg/mL) | 125 (≈ 35.4 µg/mL) | 250 (≈ 70.8 µg/mL) | 62.5 (≈ 17.7 µg/mL) | 31.2 (≈ 8.85 µg/mL) | 250 (≈ 70.8 µg/mL) | 125 (≈ 35.4 µg/mL) | 31.2 (≈ 8.85 µg/mL) | 62.5 (≈ 17.7 µg/mL) | 31.2 (≈ 8.85 µg/mL) | 62.5 (≈ 17.7 µg/mL) | 250 (≈ 70.8 µg/mL) | 125 (≈ 35.4 µg/mL) | 62.5 (≈ 17.7 µg/mL) | 250 (≈ 70.8 µg/mL) | 250 (≈ 70.8 µg/mL) | 125 (≈ 35.4 µg/mL) | 31.2 (≈ 8.85 µg/mL) | IC50 [5]: 2.21 µM; IC50 [17]: 16 µM; IC50 [21]: Not Active; MIC80 [24]: 31.2 µM (≈ 8.85 µg/mL); MIC80 [25]: 31.2 µM (≈ 8.85 µg/mL); MIC80 [26]: 125 µM (≈ 35.4 µg/mL); MIC80 [27]: 500 µM (≈ 142 µg/mL) |
| C=C1C=C(c2ccc(Br)cc2)C(=O)O1 | 0.49 (≈ 0.123 µg/mL) | 3.9 (≈ 0.979 µg/mL) | 7.81 (≈ 1.96 µg/mL) | 15.6 (≈ 3.92 µg/mL) | 7.81 (≈ 1.96 µg/mL) | 7.81 (≈ 1.96 µg/mL) | 1.95 (≈ 0.49 µg/mL) | 7.81 (≈ 1.96 µg/mL) | 31.2 (≈ 7.85 µg/mL) | 1.95 (≈ 0.49 µg/mL) | 15.6 (≈ 3.92 µg/mL) | 3.9 (≈ 0.979 µg/mL) | 7.81 (≈ 1.96 µg/mL) | 15.6 (≈ 3.92 µg/mL) | 15.6 (≈ 3.92 µg/mL) | 7.81 (≈ 1.96 µg/mL) | 7.81 (≈ 1.96 µg/mL) | 125 (≈ 31.4 µg/mL) | 1.95 (≈ 0.49 µg/mL) | 3.9 (≈ 0.979 µg/mL) | IC50 [5]: 2.52 µM; IC50 [28]: 21 µM; Activity [29]: Active; IC50 [30]: 2.09 µM; Activity [31]: Active; Activity [32]: > 80%; Activity [33]: Active; Activity [34]: Active; IC50 [17]: 18 µM; Activity [35]: Active; MIC80 [24]: 7.81 µM (≈ 1.96 µg/mL); MIC80 [25]: 1.95 µM (≈ 0.49 µg/mL); MIC80 [26]: 1.95 µM (≈ 0.49 µg/mL); MIC80 [27]: 7.81 µM (≈ 1.96 µg/mL) |
| CC(=O)OCC1C=C(c2ccc(Br)cc2)C(=O)O1 (configuration not stated) | 0.49 (≈ 0.152 µg/mL) | 7.81 (≈ 2.43 µg/mL) | 3.9 (≈ 1.21 µg/mL) | 7.81 (≈ 2.43 µg/mL) | 7.81 (≈ 2.43 µg/mL) | 3.91 (≈ 1.22 µg/mL) | 0.98 (≈ 0.305 µg/mL) | 3.9 (≈ 1.21 µg/mL) | 7.81 (≈ 2.43 µg/mL) | 1.95 (≈ 0.607 µg/mL) | 7.81 (≈ 2.43 µg/mL) | 3.9 (≈ 1.21 µg/mL) | 7.81 (≈ 2.43 µg/mL) | 15.6 (≈ 4.86 µg/mL) | 7.81 (≈ 2.43 µg/mL) | 3.9 (≈ 1.21 µg/mL) | 7.81 (≈ 2.43 µg/mL) | 15.6 (≈ 4.86 µg/mL) | 1.95 (≈ 0.607 µg/mL) | 3.9 (≈ 1.21 µg/mL) | Stability [36]: Stable; Stability [37]: < 3 h; MIC80 [24]: 3.9 µM (≈ 1.21 µg/mL); MIC80 [25]: 1.95 µM (≈ 0.607 µg/mL); MIC80 [26]: 1.95 µM (≈ 0.607 µg/mL); MIC80 [27]: 7.81 µM (≈ 2.43 µg/mL) |
